Laboratory results reported in ChEMBL document CHEMBL4765368, “Structure guided design and synthesis of furyl thiazolidinedione derivatives as inhibitors of GLUT 1 and GLUT 4, and evaluation of their anti-leukemic potential” (Eur J Med Chem, 2020).
Active and inactive are the calls of the source. The calls are words filed in the database; no cut-off is given here.

Columns and labels:
[1] = molecular target: T1, Histone deacetylase 8 (Homo sapiens) (UniProt Q9BY41); assay: Inhibition of recombinant human His6/SUMO-tagged HDAC8 expressed in Escherichia coli (BL21) DE3 pLysS assessed as residual activity at 50 uM using Boc-Lys(trifluoroacetyl)-AMC as substrate preincubated for 60 mins followed by substrate addition and measured after 60 mins by fluorescence assay relative to control; conditions: time 120.0 min
T1 sequence (whole entry): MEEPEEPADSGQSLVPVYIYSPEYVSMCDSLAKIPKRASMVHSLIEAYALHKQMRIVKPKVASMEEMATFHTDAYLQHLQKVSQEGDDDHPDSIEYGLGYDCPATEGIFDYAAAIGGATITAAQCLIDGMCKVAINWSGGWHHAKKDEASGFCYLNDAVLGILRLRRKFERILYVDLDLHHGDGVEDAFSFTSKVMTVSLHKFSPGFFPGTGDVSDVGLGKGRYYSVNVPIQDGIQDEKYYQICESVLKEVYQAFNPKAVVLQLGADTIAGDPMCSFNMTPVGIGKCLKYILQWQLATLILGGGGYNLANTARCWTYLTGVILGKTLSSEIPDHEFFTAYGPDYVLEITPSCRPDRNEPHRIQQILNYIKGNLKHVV
In short: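 20 μM Boc-Lys(trifluoroacetyl)-AMC was then added for 60 min at 30 °C, the reaction stopped with 1.7 μM SATFMK and developed with 0.4 mg/ml trypsin, and AMC fluorescence read at Ex 350/Em 450 nm. Triplicates; percent relative activity.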

[2] = molecular target: T2, Solute carrier family 2, facilitated glucose transporter member 4 (Homo sapiens) (UniProt P14672); assay: Inhibition of transport activity of human GLUT4 expressed in hexose transporter deficient […] erg4 yeast cells assessed as reduction in transporter-mediated [14C]-hexose uptake into cells at 100 uM measured after 10 mins by scintillation counting method relative to control; type: cell-based
T2 sequence (whole entry): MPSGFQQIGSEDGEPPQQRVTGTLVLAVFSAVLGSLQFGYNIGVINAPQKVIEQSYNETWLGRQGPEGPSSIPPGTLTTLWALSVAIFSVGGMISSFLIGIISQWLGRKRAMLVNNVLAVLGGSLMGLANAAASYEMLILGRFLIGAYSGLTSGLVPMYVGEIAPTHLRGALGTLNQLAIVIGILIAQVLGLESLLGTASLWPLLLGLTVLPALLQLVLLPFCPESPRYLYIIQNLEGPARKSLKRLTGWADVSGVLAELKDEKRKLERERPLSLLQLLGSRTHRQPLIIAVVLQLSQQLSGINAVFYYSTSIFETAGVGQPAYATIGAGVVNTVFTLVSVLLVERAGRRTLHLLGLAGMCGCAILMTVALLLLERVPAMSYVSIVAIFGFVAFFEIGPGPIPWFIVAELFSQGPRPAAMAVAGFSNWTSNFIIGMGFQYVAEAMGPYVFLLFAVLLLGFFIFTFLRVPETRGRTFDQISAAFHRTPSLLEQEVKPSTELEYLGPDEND
In short: (§1)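 The hxt0 yeast strain expressing one human GLUT was grown at 30 °C and resuspended in PBS pH 7.4 at OD600 ~10. Uptake was started with 14C-glucose at 5 mM final (GLUT1, GLUT4) or 14C-fructose at 10 mM final (GLUT5). It was quenched after 10 min with ice-cold 0.1 M KPi/0.1 M LiCl pH 5.5, filtered and counted by scintillation. Compound at 100 μM with 1% DMSO; DMSO control and phloretin 200 μM (GLUT1/4) or MSNBA 100 μM (GLUT5) as references. Triplicates.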

KCL-22 = assay: Cytotoxicity against human KCL-22 cells assessed as reduction in cell viability measured after 48 hrs by Hoechst 33342/propidium iodide staining based imaging analysis; type: functional
In short: (§2)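 Cells were seeded at 10,000 per well (HS-27 at 3,000) in 10% FBS RPMI (leukemic lines) or DMEM (MDA-MB-231, HS-27). Compound in DMSO (1% v/v final) at 0.5–100 µM for 48 h. Hoechst 33342 and PI were added 2 h before automated imaging; dead cells were co-stained. Quadruplicates. CC50 was taken by linear interpolation between the two concentrations nearest 50% death.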

HS27 = assay: Cytotoxicity against human HS27 cells assessed as reduction in cell viability measured after 48 hrs by Hoechst 33342/propidium iodide staining based imaging analysis; conditions: hs27, 48 h; in short: as §2
[3] = molecular target: T3, Solute carrier family 2, facilitated glucose transporter member 1 (Homo sapiens) (UniProt P11166); assay: Inhibition of transport activity of human GLUT1 expressed in hexose transporter deficient VW4000fgy1 yeast cells assessed as reduction in transporter-mediated [14C]-hexose uptake into cells by measuring relative activity at 100 uM measured after 10 mins by scintillation counting method relative to control; type: cell-based; set-up: scale not given: the % may be the effect or the level left; in short: as §1
T3 sequence (whole entry): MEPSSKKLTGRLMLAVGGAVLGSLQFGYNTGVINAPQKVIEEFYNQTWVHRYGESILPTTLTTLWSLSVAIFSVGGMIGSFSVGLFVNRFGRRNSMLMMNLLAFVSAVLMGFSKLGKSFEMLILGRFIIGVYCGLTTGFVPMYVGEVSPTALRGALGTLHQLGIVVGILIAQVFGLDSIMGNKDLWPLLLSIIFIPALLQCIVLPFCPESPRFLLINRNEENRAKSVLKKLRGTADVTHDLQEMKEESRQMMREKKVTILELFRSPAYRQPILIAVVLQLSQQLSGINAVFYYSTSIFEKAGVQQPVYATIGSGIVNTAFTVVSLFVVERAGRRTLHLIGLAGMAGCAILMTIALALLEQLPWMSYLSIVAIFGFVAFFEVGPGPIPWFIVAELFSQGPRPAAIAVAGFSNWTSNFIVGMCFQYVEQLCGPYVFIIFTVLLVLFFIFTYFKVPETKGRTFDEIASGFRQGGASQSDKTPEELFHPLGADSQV

CCRF-CEM [4] = assay: Induction of apoptosis in human CCRF-CEM cells assessed as late apoptotic cells at CC50 measured after 24 hrs by AnnexinV-FITC/propidium iodide staining based flow cytometry analysis relative to control; type: functional
In short: (§3)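 CCRF-CEM cells in RPMI with 10% FBS were seeded in 24-well plates, incubated overnight, given fresh medium, then treated for 24 h. Cells were PBS-washed, spun at 500 g for 5 min at 4 °C, and resuspended in ice-cold binding buffer. They were stained with annexin V-FITC and PI for 15 min on ice in the dark, then read by flow cytometry. Untreated cells were the negative control; triplicates.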

CCRF-CEM [5] = assay: Induction of apoptosis in human CCRF-CEM cells assessed as early apoptotic cells at CC50 measured after 24 hrs by AnnexinV-FITC/propidium iodide staining based flow cytometry analysis relative to control; type: functional; in short: as §3
[6] = Cytotoxicity against human WBC assessed as cell viability at higher concentration measured after 48 hrs by MTT assay relative to control; type: tissue-based
[7] = molecular target: T3, Solute carrier family 2, facilitated glucose transporter member 1 (Homo sapiens); assay: Inhibition of GLUT1 in human CCRF-CEM cells assessed as decrease in CDK2 phosphorylation at 10 uM measured after 6 hrs by Western blot analysis; type: cell-based
In short: (§4)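 CEM cells were treated with 10 µM for 6 h. Untreated cells were the negative control and staurosporine the positive control. Cells were washed with cold PBS, lysed in Laemmli buffer with protease inhibitors, sonicated and quantified. Blots were blocked 45 min in PBS-Tween-5% milk, with primary antibody 3 h and secondary 1 h at room temperature.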

[8] = molecular target: T3, Solute carrier family 2, facilitated glucose transporter member 1 (Homo sapiens); assay: Inhibition of GLUT1 in human CCRF-CEM cells assessed as decrease in mTOR phosphorylation at 10 uM measured after 6 hrs by Western blot analysis; type: cell-based; in short: as §4

Compound	Activity [1] [%]	inhibition [2] [%]	CC50 (KCL-22) [µM]	CC50 (HS27) [µM]	Activity [3] [%]	Activity (CCRF-CEM [4]) [%]	Activity (CCRF-CEM [5]) [%]	Activity [6] [%]	inhibition [7]	inhibition [8]
O=C(CN1C(=O)S/C(=C/c2ccco2)C1=O)Nc1ccc(Cl)c(Cl)c1	> 50	> 50	72.2	> 100	30					
O=C(CN1C(=O)S/C(=C/c2ccco2)C1=O)Nc1nc2ccccc2s1	> 50	> 50	15.3	44		55.87	1.38	> 62	Active	Active
